{
  "source": "ChEMBL document CHEMBL4834429",
  "about": "“Discovery of Nanomolar Melanocortin-3 Receptor (MC3R)-Selective Small Molecule Pyrrolidine Bis-Cyclic Guanidine Agonist Compounds Via a High-Throughput \"Unbiased\" Screening Campaign” (J Med Chem, 2021)",
  "type_in_all_cases": "functional, cell-based",
  "key": {"[1]": {"biological_target": "T1, Melanocyte-stimulating hormone receptor (Mus musculus, UniProt Q01727)", "T1 sequence (Q01727 whole entry)": "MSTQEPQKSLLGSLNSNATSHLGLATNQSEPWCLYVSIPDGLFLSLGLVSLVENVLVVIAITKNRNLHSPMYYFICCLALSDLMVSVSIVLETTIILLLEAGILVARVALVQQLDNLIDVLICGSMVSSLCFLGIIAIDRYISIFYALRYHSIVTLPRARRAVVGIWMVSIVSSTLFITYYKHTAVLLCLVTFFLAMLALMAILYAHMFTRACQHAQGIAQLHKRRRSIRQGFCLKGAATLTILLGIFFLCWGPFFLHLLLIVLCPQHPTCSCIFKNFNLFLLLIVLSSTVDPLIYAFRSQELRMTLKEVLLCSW", "test": "Agonist activity at mouse melanocortin receptor 1 expressed in HEK293 cells assessed as stimulation of intracellular cAMP accumulation incubated for 24 hrs by beta-galactosidase reporter gene assay"}, "[2]": {"biological_target": "T2, Melanocortin receptor 3 (Mus musculus, UniProt P33033)", "T2 sequence (P33033 whole entry)": "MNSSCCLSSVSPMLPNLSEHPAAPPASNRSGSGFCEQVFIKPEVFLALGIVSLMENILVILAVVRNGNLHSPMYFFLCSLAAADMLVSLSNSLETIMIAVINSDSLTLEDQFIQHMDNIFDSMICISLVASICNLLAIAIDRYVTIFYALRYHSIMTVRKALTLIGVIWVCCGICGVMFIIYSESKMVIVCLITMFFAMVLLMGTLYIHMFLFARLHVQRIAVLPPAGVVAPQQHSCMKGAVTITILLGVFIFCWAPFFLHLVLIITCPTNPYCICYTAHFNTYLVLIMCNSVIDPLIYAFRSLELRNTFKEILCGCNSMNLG", "test": "Antagonist activity at mouse melanocortin receptor 3 expressed in HEK293 cells assessed as inhibition of NDP-MSH-induced intracellular cAMP accumulation incubated for 24 hrs by beta-galactosidase reporter gene assay"}, "[3]": {"biological_target": "Melanocortin receptor 4 (Mus musculus) (UniProt P56450)", "sequence (P56450 whole entry)": "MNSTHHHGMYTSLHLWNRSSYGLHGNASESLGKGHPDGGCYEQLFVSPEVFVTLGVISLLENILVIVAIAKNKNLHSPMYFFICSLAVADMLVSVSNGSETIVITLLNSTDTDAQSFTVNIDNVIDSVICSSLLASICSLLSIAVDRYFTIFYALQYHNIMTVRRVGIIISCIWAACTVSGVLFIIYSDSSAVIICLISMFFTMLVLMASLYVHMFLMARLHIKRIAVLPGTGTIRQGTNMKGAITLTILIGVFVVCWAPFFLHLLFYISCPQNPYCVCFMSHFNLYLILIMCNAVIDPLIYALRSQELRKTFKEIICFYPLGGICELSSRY", "test": "Agonist activity at mouse melanocortin receptor 4 expressed in HEK293 cells assessed as stimulation of intracellular cAMP accumulation at 10 uM incubated for 24 hrs by beta-galactosidase reporter gene assay relative to control", "how_it_was_run": "(§1)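 After lysis, ONPG hydrolysis was read at 405 nm and normalized to Bradford protein and maximal NDP-MSH response. Duplicates, ≥3 independent experiments; 100 μM dropped from fits where toxic.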"}, "[4]": {"biological_target": "Melanocortin receptor 5 (Mus musculus, UniProt P41149)", "sequence (P41149 whole entry)": "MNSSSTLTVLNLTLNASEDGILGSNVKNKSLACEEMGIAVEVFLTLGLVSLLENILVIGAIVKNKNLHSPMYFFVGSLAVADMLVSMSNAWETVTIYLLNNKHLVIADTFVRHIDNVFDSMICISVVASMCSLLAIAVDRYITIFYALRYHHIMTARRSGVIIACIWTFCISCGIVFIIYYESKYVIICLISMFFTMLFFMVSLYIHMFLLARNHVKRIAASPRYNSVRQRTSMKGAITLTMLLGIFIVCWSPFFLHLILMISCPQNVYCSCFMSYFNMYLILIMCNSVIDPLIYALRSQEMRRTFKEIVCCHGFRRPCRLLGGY", "test": "Agonist activity at mouse melanocortin receptor 5 expressed in HEK293 cells assessed as stimulation of intracellular cAMP accumulation incubated for 24 hrs by beta-galactosidase reporter gene assay"}, "[5]": {"biological_target": "T2, Melanocortin receptor 3", "test": "Agonist activity at mouse melanocortin receptor 3 expressed in HEK293 cells assessed as stimulation of intracellular cAMP accumulation incubated for 24 hrs by beta-galactosidase reporter gene assay"}, "[6]": {"biological_target": "T3, Melanocortin receptor 4 (Mus musculus, UniProt P56450)", "T3 sequence (P56450 whole entry)": "as the sequence (P56450 whole entry) above", "test": "Agonist activity at mouse melanocortin receptor 4 expressed in HEK293 cells assessed as stimulation of intracellular cAMP accumulation incubated for 24 hrs by beta-galactosidase reporter gene assay", "how_it_was_run": "as §1"}, "[7]": {"biological_target": "T3, Melanocortin receptor 4", "test": "Antagonist activity at mouse melanocortin receptor 4 expressed in HEK293 cells assessed as inhibition of NDP-MSH-induced intracellular cAMP accumulation incubated for 24 hrs by beta-galactosidase reporter gene assay", "settings": "read-out: pA2 (converted)"}, "[8]": {"biological_target": "T1, Melanocyte-stimulating hormone receptor", "test": "Antagonist activity at mouse melanocortin receptor 1 expressed in HEK293 cells assessed as inhibition of NDP-MSH-induced intracellular cAMP accumulation incubated for 24 hrs by beta-galactosidase reporter gene assay"}, "[9]": {"biological_target": "Melanocyte-stimulating hormone receptor (Mus musculus) (UniProt Q01727)", "sequence (Q01727 whole entry, looked up)": "as the sequence (Q01727 whole entry) above", "test": "Agonist activity at mouse melanocortin receptor 1 expressed in HEK293 cells assessed as stimulation of intracellular cAMP accumulation at 10 uM incubated for 24 hrs by beta-galactosidase reporter gene assay relative to control", "settings": "filed as agonist", "how_it_was_run": "as §1"}, "[10]": {"biological_target": "Melanocortin receptor 5 (Mus musculus) (UniProt P41149)", "sequence (P41149 whole entry)": "as the sequence (P41149 whole entry) above", "test": "Agonist activity at mouse melanocortin receptor 5 expressed in HEK293 cells assessed as stimulation of intracellular cAMP accumulation at 10 uM incubated for 24 hrs by beta-galactosidase reporter gene assay relative to control", "settings": "filed as agonist, time 6.0 hrs, in the assay text read “6 hrs” for “24 hrs”", "how_it_was_run": "as §1"}},
  "data": [
    {"smiles": "CC(C)CCCN1C(=N)N([C@H](Cc2ccccc2)CN2CCC[C@H]2CN2C(=N)NC[C@H]2C(C)C)C[C@H]1C(C)C", "values": [
      {"measurement": "EC50", "setting": "[1]", "value": 10200, "unit": "nM"},
      {"measurement": "EC50", "setting": "[2]", "value": "> 100000", "unit": "nM"},
      {"measurement": "Emax", "setting": "[3]", "value": 21, "unit": "%"},
      {"measurement": "EC50", "setting": "[4]", "value": 1600, "unit": "nM"}
    ]},
    {"smiles": "CC(C)[C@@H]1CNC(=N)N1C[C@@H]1CCCN1C[C@@H](Cc1ccccc1)N1C[C@@H]([C@@H](C)O)N(CC23CC4CC(CC(C4)C2)C3)C1=N", "values": [
      {"measurement": "EC50", "setting": "[1]", "value": 440, "unit": "nM"},
      {"measurement": "EC50", "setting": "[5]", "value": 360, "unit": "nM"},
      {"measurement": "EC50", "setting": "[6]", "value": 580, "unit": "nM"},
      {"measurement": "Emax", "setting": "[3]; filed as agonist", "value": 75, "unit": "%"},
      {"measurement": "Kb", "setting": "[7]", "value": 1580, "unit": "nM"},
      {"measurement": "EC50", "setting": "[4]", "value": 180, "unit": "nM"}
    ]},
    {"smiles": "CCC[C@@H]1CN([C@H](Cc2ccccc2)CN2CCC[C@H]2CN2C(=N)NC[C@H]2CC(C)C)C(=N)N1CCCC(C)C", "values": [
      {"measurement": "EC50", "setting": "[8]", "value": "> 100000", "unit": "nM"},
      {"measurement": "EC50", "setting": "[2]", "value": "> 100000", "unit": "nM"},
      {"measurement": "Emax", "setting": "[3]; filed as agonist", "value": 51, "unit": "%"},
      {"measurement": "EC50", "setting": "[4]", "value": 2180, "unit": "nM"}
    ]},
    {"smiles": "CC(C)CCCN1C(=N)N([C@H](Cc2ccccc2)CN2CCC[C@H]2CN2C(=N)NC[C@H]2CC(C)C)C[C@H]1[C@@H](C)O", "values": [
      {"measurement": "Emax", "setting": "[9]", "value": 62, "unit": "%"},
      {"measurement": "EC50", "setting": "[2]", "value": "> 100000", "unit": "nM"},
      {"measurement": "Emax", "setting": "[10]", "value": 77, "unit": "%"}
    ]},
    {"smiles": "CC(C)CCCN1C(=N)N([C@H](Cc2ccccc2)CN2CCC[C@H]2CN2C(=N)NC[C@H]2C(C)C)C[C@H]1[C@@H](C)O", "values": [
      {"measurement": "Emax", "setting": "[9]", "value": 51, "unit": "%"},
      {"measurement": "EC50", "setting": "[2]", "value": "> 100000", "unit": "nM"},
      {"measurement": "Emax", "setting": "[10]", "value": 40, "unit": "%"}
    ]},
    {"smiles": "CCC[C@@H]1CN([C@H](Cc2ccccc2)CN2CCC[C@H]2CN2C(=N)NC[C@H]2C(C)C)C(=N)N1CCCC(C)C", "values": [
      {"measurement": "EC50", "setting": "[1]", "value": 22900, "unit": "nM"},
      {"measurement": "EC50", "setting": "[2]", "value": "> 100000", "unit": "nM"},
      {"measurement": "Emax", "setting": "[3]; filed as agonist", "value": 41, "unit": "%"},
      {"measurement": "EC50", "setting": "[4]", "value": 2030, "unit": "nM"}
    ]}
  ]
}
